Measured values published in ChEMBL document CHEMBL1156003, “A strategy of employing aminoheterocycles as amide mimics to identify novel, potent and bioavailable soluble epoxide hydrolase inhibitors” (Bioorg Med Chem Lett, 2009).

How the values were obtained:
[1] = biological target: T1, Bifunctional epoxide hydrolase 2 (Homo sapiens, UniProt P34913); test: Inhibition of human sEH
T1 sequence (P34913 whole entry): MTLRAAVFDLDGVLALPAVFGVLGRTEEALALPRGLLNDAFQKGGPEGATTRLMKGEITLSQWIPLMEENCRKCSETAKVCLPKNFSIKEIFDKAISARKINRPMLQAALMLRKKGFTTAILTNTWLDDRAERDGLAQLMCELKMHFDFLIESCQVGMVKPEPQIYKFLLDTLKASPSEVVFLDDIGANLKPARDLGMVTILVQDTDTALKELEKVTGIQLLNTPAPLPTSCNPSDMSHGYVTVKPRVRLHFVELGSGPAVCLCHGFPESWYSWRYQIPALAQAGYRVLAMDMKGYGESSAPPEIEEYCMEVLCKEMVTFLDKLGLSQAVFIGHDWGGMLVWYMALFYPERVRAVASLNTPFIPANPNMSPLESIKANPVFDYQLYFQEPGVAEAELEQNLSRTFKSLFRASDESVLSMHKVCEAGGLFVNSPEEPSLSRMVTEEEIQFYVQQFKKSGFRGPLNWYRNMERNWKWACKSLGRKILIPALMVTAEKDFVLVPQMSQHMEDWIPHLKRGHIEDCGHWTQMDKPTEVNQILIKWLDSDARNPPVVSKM
Procedure, shortened: (§1)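 Human and rat sEH enzyme inhibition; values from one or two experiments, each in triplicate, within 20% deviation on repeat.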

[2] = biological target: T2, Bifunctional epoxide hydrolase 2 (Rattus norvegicus, UniProt P80299); test: Inhibition of rat sEH; procedure, shortened: as §1
T2 sequence (P80299 whole entry): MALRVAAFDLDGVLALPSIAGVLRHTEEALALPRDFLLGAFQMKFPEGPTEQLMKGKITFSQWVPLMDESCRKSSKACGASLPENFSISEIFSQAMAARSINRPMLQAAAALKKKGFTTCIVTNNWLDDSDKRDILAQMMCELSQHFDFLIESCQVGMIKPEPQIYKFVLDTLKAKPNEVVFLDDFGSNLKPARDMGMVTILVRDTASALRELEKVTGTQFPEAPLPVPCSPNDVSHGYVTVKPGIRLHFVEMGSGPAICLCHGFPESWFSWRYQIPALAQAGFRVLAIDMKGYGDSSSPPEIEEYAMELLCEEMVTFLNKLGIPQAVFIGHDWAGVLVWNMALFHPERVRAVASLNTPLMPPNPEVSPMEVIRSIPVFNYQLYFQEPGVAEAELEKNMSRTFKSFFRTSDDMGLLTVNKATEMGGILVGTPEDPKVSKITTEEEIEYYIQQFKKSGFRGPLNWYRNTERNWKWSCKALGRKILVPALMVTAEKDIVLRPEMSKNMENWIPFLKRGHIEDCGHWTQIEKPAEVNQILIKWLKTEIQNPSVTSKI

[3] = Half life at steady state in rat at 1 mg/kg, iv and 2 mg/kg, po; format: ADME, organism-based; conditions: in vivo
Procedure, shortened: (§2)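 Rat PK: dosed at 1 mg/mL in ethanol/PEG/water (20:40:40); IV 1 mg/kg (n = 2), PO 2 mg/kg (n = 3). Blood levels measured by LC/MS/MS after acetonitrile protein precipitation.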

[4] = Clearance in rat at 1 mg/kg, iv and 2 mg/kg, po; format: ADME, organism-based; conditions: in vivo; procedure, shortened: as §2
[5] = Volume of distribution at steady state in rat at 1 mg/kg, iv and 2 mg/kg, po; format: ADME, organism-based; conditions: in vivo, read-out: Vdss; procedure, shortened: as §2
Plasma [6] = test: Fraction unbound in rat plasma at 0.2 to 25 uM; format: ADME, cell-free; conditions: in the assay text read “0.5 to 25 uM” for “0.2 to 25 uM”
Procedure, shortened: (§3)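 Free fraction measured with radiolabeled compound in human and rat plasma, compound at 0.5–25 μM.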

Plasma [7] = test: Fraction unbound in human plasma at 0.2 to 25 uM; format: ADME, cell-free; conditions: in the assay text read “0.5 to 25 uM” for “0.2 to 25 uM”; procedure, shortened: as §3
[8] = biological target: T1, Bifunctional epoxide hydrolase 2; test: Inhibition of human sEH assessed as DHET production in presence of 10% human serum
[9] = Oral bioavailability in rat at 2 mg/kg; format: ADME, organism-based; conditions: in vivo; procedure, shortened: as §2

Row | IC50 [1] [nM] | IC50 [2] [nM] | SMILES | further results
1 | > 10000 | – | c1ccc(Cc2nnc(Nc3ccccc3)o2)cc1 | –
2 | 58 | 19 | FC(F)(F)c1ccc(Nc2noc3cc(-c4ccncc4)ccc23)cc1 | –
3 | 960 | – | c1ccc(-c2cccc(Nc3noc4ccccc34)c2)cc1 | –
4 | 840 | 4600 | c1ccc2c(Nc3noc4ccccc34)cccc2c1 | –
5 | 2500 | – | FC(F)(F)c1ccc(Nc2nsc3ccccc23)cc1 | –
6 | > 10000 | – | FC(F)(F)c1ccc(Nc2cc(-c3ccccc3)on2)cc1 | –
7 | > 10000 | – | c1ccc(CNc2nnc(-c3ccccc3)o2)cc1 | –
8 | 1200 | – | FC(F)(F)c1ccc(CNc2noc3ccccc23)cc1 | –
9 | 8 | 41 | FC(F)(F)c1ccc(Nc2noc3c(-c4ccc5[nH]ccc5c4)cccc23)cc1 | –
10 | 91 | 55 | Fc1ccccc1-c1ccc2c(Nc3ccc(C(F)(F)F)cc3)noc2c1 | –
11 | 4700 | – | FC(F)(F)c1ccc(CNc2cc(-c3ccccc3)on2)cc1 | –
12 | 25 | 76 | FC(F)(F)c1ccc(Nc2noc3ccccc23)cc1 | –
13 | > 10000 | – | c1ccc(CNc2nnc(Cc3ccccc3)o2)cc1 | –
14 | 1200 | – | c1ccc2cc(Nc3noc4ccccc34)ccc2c1 | –
15 | > 10000 | > 10000 | FC(F)(F)c1ccc(Nc2noc3c(C(F)(F)F)cccc23)nc1 | –
16 | 4 | 127 | FC(F)(F)c1ccc(Nc2noc3c(C(F)(F)F)cccc23)cc1 | half-life [3]: 354 min; clearance [4]: 30 mL/min/kg; Vd [5]: 7 L/kg; Fu (Plasma [6]): 0.9%; Fu (Plasma [7]): 0.7%; IC50 [8]: 1200 nM; bioavailability [9]: 98%
17 | 18 | – | FC(F)(F)c1ccc(Nc2noc3cc(C(F)(F)F)ccc23)cc1 | –
18 | 27 | – | FC(F)(F)c1ccc(Nc2noc3ncccc23)cc1 | –
19 | 5200 | – | FC(F)(F)Oc1ccccc1Nc1noc2ccccc12 | –
20 | > 10000 | – | c1ccc(CNc2cc(-c3ccccc3)ccn2)cc1 | –
21 | 2000 | – | FC(F)(F)c1nnc(Nc2ccccc2)o1 | –
22 | > 10000 | – | FC(F)(F)c1ccc(Nc2n[nH]c3ccccc23)cc1 | –
23 | 74 | 3400 | FC(F)(F)c1ccc(Nc2noc3c(C(F)(F)F)cccc23)cn1 | –
24 | > 10000 | – | c1ccc(CNc2cnc3ccccc3n2)cc1 | –

The next lines start with the molecule.

Row | SMILES | IC50 [1] [nM] | IC50 [2] [nM] | further results
25 | c1ccc(CNc2ccc(-c3ccccc3)cn2)cc1 | > 10000 | – | –
26 | c1ccc(CNc2nc3ccccc3s2)cc1 | > 10000 | – | –
27 | FC(F)(F)c1ccc(Nc2noc3cc(-c4cccnc4)ccc23)cc1 | 23 | 20 | –
28 | FC(F)(F)c1ccc(Nc2noc3cc(-c4cccc5cnccc45)ccc23)cc1 | 19 | 30 | –
29 | FC(F)(F)c1ccc(Nc2noc3ccc(C(F)(F)F)cc23)cc1 | 40 | 1500 | –
30 | c1ccc(CNc2cnc(-c3ccccc3)cn2)cc1 | > 10000 | – | –
31 | c1ccc(CNc2nc3ccccc3o2)cc1 | > 10000 | – | –
32 | FC(F)(F)c1cccc(CNc2cc(-c3ccccc3)ncn2)c1 | > 10000 | – | –
33 | FC(F)(F)c1ccc(Nc2noc3cc(-c4cccc(C(F)(F)F)c4)ccc23)cc1 | 470 | 570 | –
34 | FC(F)(F)c1ccc(Nc2noc3c(-c4cccc(C(F)(F)F)c4)cccc23)cc1 | 10 | 130 | –
35 | Cc1cccnc1-c1ccc2c(Nc3ccc(C(F)(F)F)cc3)noc2c1 | 70 | 290 | –
36 | FC(F)(F)Oc1ccc(Nc2noc3ccccc23)cc1 | 60 | 170 | –
37 | FC(F)(F)c1ccc(Nc2noc3c(C(F)(F)F)nccc23)cc1 | 19 | 300 | –
38 | FC(F)(F)c1ccccc1Nc1noc2ccccc12 | 960 | – | –
39 | FC(F)(F)c1ccc(Nc2noc3c(-c4ccccc4C(F)(F)F)cccc23)cc1 | 4 | 79 | –
40 | FC(F)(F)c1ccc(Nc2noc3cnccc23)cc1 | 31 | – | –
41 | FC(F)(F)c1ccc(Nc2noc3cccnc23)cc1 | 1100 | – | –
42 | c1ccc(-c2ccc(Nc3noc4ccccc34)cc2)cc1 | 170 | 740 | –
43 | FC(F)(F)c1ccc(Nc2noc3cc(-c4ccccc4C(F)(F)F)ccc23)cc1 | 8 | 70 | –
44 | FC(F)(F)c1ccc(Nc2noc3cc(-c4ccc5[nH]ccc5c4)ccc23)cc1 | 70 | 77 | –
45 | FC(F)(F)c1ccc(Nc2noc3ccncc23)cc1 | 340 | – | –
46 | FC(F)(F)Oc1cccc(Nc2noc3ccccc23)c1 | 160 | 160 | –
